High-throughput results (PubChem BioAssay)
Hits are enriched below; roughly 1.5% of the tested compounds scored in any of these assays.
A1 inh – caspase 3/7 activation in MEF A1-2A-BIM cells, primary screen, A1 inhibitor project, cell-based, luminescence, HTS; caspase activation, % (test concentration not listed); Caspase-Glo 3/7 luminescence, 3 h; percent of clofoctol response, vehicle zero; AID 2462, 2010; hit rate 0.066% among 330,000;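 active means over half of replicate activation scores above 10%, or exactly half above 10 with the replicate mean above 10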
CSN deneddyl inh – inhibitors of CSN-mediated cullin deneddylation, primary screen, biochemical, fluorescence polarization, uHTS. COP9 signalosome complex subunit 5 (Homo sapiens), Q92905. Purified CSN, SCF-Nedd8-OG deneddylation. inhibition, % at 12.5 µM. hit rate 0.38% among 360,000. AID 651999, 2013;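 active means pattern-corrected inhibition above about 35%, with an unprinted fluorescence ratio check between 0.5 and 1.5, limit read from the data, passing the limit was not always enough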
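Detection – fluorescence polarization · System – HEK293T-derived human Csn5 enzyme · Controls – substrate-only high control, full reaction low control · Timing – 90 min, room temperature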
EBNA-1 inhibitor – EBNA-1 DNA-binding inhibitors, primary screen, biochemical, fluorescence polarization; AID 1950, 2009; hit rate 0.34% among 300,000; inhibition, % at 14.8 µM; in the data active means inhibition above about 28%
HNF4A DNA FP – change in binding of human HNF4A to DNA, primary screen, biochemical, fluorescence polarization, FITC-DNA; hit rate 0.3% among 360,000; activity change, % at 10 µM; Hepatocyte nuclear factor 4-alpha (Homo sapiens), P41235; 1 h; in the data active means activity change above about 30%, passing the limit was not always enough
Target sequence (P41235 whole entry, looked up): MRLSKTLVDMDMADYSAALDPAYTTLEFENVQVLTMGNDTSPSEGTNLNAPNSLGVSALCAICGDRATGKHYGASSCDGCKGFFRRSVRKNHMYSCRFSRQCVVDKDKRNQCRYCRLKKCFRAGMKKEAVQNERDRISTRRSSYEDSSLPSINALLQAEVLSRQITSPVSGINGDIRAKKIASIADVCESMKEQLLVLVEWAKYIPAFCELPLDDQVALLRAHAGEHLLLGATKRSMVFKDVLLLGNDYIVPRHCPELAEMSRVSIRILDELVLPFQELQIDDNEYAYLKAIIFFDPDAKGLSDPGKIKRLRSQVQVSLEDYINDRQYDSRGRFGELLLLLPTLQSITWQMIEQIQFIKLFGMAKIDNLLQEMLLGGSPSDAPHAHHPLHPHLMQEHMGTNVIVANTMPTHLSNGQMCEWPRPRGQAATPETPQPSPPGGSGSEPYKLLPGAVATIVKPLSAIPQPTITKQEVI
ZTA DNA inh – ZTA (EBV) inhibition in EBNA-1 counter-screen; P03206; ZTA-DNA binding, fluorescence polarization; inhibition, % at 11 µM; hit rate 0.15% among 320,000; in the data active means inhibition above about 33%
LANA-H2A inh – blockers of LANA interaction with H2A/H2B – biochemical, FP readout, HTS, primary screen | Protein LANA1 (Human herpesvirus 8 type P (isolate GK18)), Q9QR71 | cell-free LANA-H2A/H2B peptide, fluorescence polarization | inhibition, % (concentration not given with the values) | hit rate 0.6% among 320,000; in the data active means inhibition mostly above about 10%, no sharp cut-off; inactive means mostly below about 6.7%
ZTA inh confirm – EBV Zta binding to ZRE DNA, inhibitors, confirmation, biochemical, fluorescence polarization, triplicate; shares compounds with ZTA DNA inh; inhibition, % at 11.1 µM; hit rate 30% among 320;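 active means mean inhibition across triplicate runs above the hit threshold derived for the original primary screen, cut at about 33% in these data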
EBNA-1 counter – EBNA-1 DNA-binding inhibition, counter-screen for ZTA inhibitor project, biochemical, fluorescence polarization | inhibition, % at 14.8 µM | 320 tested, under 10 active | shares compounds with ZTA DNA inh; call rule not given here
CSN deneddyl val – Csn5 deneddylation inhibitors, confirmation, biochemical, fluorescence polarization, single concentration, SCF-Nedd8OG substrate; shares compounds with CSN deneddyl inh; Csn5 deneddylation of SCF-Nedd8OG, 90 min; inhibition, % at 16.6 µM; hit rate 62% among 540; in the data active means inhibition above about 50%
MMP2 cntr CSN – MMP-2 protease inhibition counter-screen, confirmation, counter-screen for CSN deneddylation inhibitor project, biochemical, fluorescence, single concentration. hit rate 33% among 540. recombinant MMP-2, FRET substrate fluorescence, 60 min. shares compounds with CSN deneddyl inh. inhibition, % at 16.6 µM;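 active means corrected plate-normalized z-score of 5 or more, or -5 or less, or inhibition of 15% or more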
Thrombin counter – thrombin (bovine) inhibition, counter-screen for CSN hits; inhibition, % at 16.6 µM; shares compounds with CSN deneddyl inh; bovine thrombin cleavage of Ub4-pepOG, fluorescence polarization; AID 720656; hit rate 49% among 540;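 active means inhibition at or above a set limit, with a fluorescence interference ratio between 0.5 and a set maximum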
Numbers stand for hits; i = inactive; nt = no result shown.

SMILES	A1 inh	CSN deneddyl inh	EBNA-1 inhibitor	HNF4A DNA FP	ZTA DNA inh	LANA-H2A inh	ZTA inh confirm	EBNA-1 counter	others
CCc1nn(CC(=O)N2CCN(C)CC2)c(=O)c2cccn12	i	i	i	i	36	i	i	i
O=C(Nc1ccc(N2CCCC2)cc1)C(Cl)c1ccccc1 (stereo not drawn)	i	i	i	i	49	28	70	36
COc1ccc(-c2coc3c(CN4CCCCC4)c(O)c(CN4CCCCC4)c(O)c3c2=O)cc1	i	nt	i	nt	73	i	i	i
OCCc1ccc(O)c(-n2nc3ccccc3n2)c1	i	i	i	i	i	i	nt	nt
O=C(Nc1ccc(C(F)(F)F)cc1)C1CC(=O)N(c2ccc3c(c2)OCCO3)C1 (stereo not drawn)	i	i	i	i	65	i	i	i
CCOC(=O)C1(Cc2cccc(OC)c2)CCN(CC=C(C)C)CC1	i	i	i	i	95	i	i	i
COc1ccc(Cl)cc1C(=O)Nc1cccc(-c2ccc3nncn3n2)c1	i	137	i	55	92	i	118	i	CSN deneddyl val=i;MMP2 cntr CSN=18;Thrombin counter=22
Cc1cc(C)n(-c2ccc(Cl)c(C(=O)OCC(=O)N3CCCCC3C)n2)n1 (stereo not drawn)	i	i	i	i	i	i	nt	nt
O=c1[nH]c(/C=C/c2ccc(Cl)cc2Cl)c([N+](=O)[O-])c(=O)[nH]1	i	i	i	i	55	i	53	i
O=C(C[C@H]1C/C=C\C[C@@H](Cc2ccc(F)cc2)C(=O)O[C@H](c2ccccc2)CNC1=O)N[C@@H](CO)Cc1ccccc1	i	i	nt	i	nt	i	nt	nt
CSCCC(c1nnnn1C1CCCC1)N1CCN(C/C=C/c2ccccc2)CC1 (stereo not drawn)	nt	i	nt	i	nt	nt	nt	nt
O=C1c2ccccc2-c2onc3ccc(NCCCn4ccnc4)c1c23	i	nt	i	nt	49	176	i	i
Cn1c(SCC(=O)N2CCN(c3ccccc3)CC2)nnc1-c1ccncc1	i	i	i	i	38	i	i	i
O=C(O)CC(C(=O)O)N1C(=O)/C(=C/c2ccc(-c3nc4ccccc4s3)o2)SC1=S (stereo not drawn)	i	47	i	i	59	i	64	i	CSN deneddyl val=82;MMP2 cntr CSN=i;Thrombin counter=83
CCCN(CC(=O)NC(=O)NCc1ccccc1)CC(=O)Nc1ccc(F)c(F)c1F	nt	i	nt	i	nt	nt	nt	nt
CSc1ncccc1C(=O)NCCc1ccc(S(N)(=O)=O)cc1	i	i	i	i	i	i	nt	nt
C=CCOc1ccc(/C=C2\SC(=S)N(N3CCOCC3)C2=O)cc1	i	i	i	i	41	i	i	i
CC1SC(C)C(=O)N(CC(=O)Nc2ccc([N+](=O)[O-])cc2)C1=O (stereo not drawn)	i	i	i	i	i	i	nt	nt
CCOc1ccccc1NC(=S)N1CCN(c2cccc(OC)c2)CC1	i	i	i	i	i	i	nt	nt
C#CCOCCOCCOCCNc1nc(N2CCOCC2)nc(N2CCN(C(=O)[C@H](Cc3cc4ccccc4[nH]3)n3cc([C@@H](N)CC(C)C)nn3)CC2)n1	i	i	i	i	i	i	nt	nt
CC/C(C)=N\N=C\c1c(O)n(CC)c2cc(C3=NNC(=O)CC3)ccc12	i	i	i	i	i	i	nt	nt
CN(C)CCOc1ccccc1-c1ccccc1	i	i	i	i	37	i	i	i
Cc1nn(CC(=O)Nc2ccc(C(=O)N3CCCCC3)cc2)c(=O)c2ccccc12	i	i	i	i	35	i	i	i
CCOC(=O)C(C)Sc1ncc(-c2ccccc2)cn1 (stereo not drawn)	i	i	i	i	79	i	i	i
CC(=O)Nc1ccc2[nH]c(C)cc(=O)c2c1	i	i	i	i	87	i	i	i
SMILES	A1 inh	CSN deneddyl inh	EBNA-1 inhibitor	HNF4A DNA FP	ZTA DNA inh	LANA-H2A inh	ZTA inh confirm	EBNA-1 counter	others
O=C(OCc1nnc(-c2ccccc2)o1)C1CC(=O)N(Cc2ccco2)C1 (stereo not drawn)	i	i	i	i	i	i	nt	nt
CC(=O)Nc1cccc(-c2ccnc3c2CC(C)(C(=O)NCCC(F)(F)F)O3)c1 (stereo not drawn)	nt	i	nt	i	nt	nt	nt	nt
CCOC(=O)C1CCCCN1Cc1ccc(OC)c(OC)c1 (stereo not drawn)	i	i	i	i	34	i	i	i
CC(C)(C)c1nnc(NC(=O)COc2ccc3c(c2)OCO3)s1	i	i	i	i	i	i	nt	nt
Cc1ccc(C(=O)O)cc1N1C(=O)c2cccc3c([N+](=O)[O-])ccc(c23)C1=O	i	i	i	i	39	i	35	i
Cc1ccc([N+](=O)[O-])cc1NC(=O)C1CCN(S(C)(=O)=O)CC1	i	i	i	i	49	i	i	i
O=c1c(-c2ccc(Br)cc2)coc2c(CN3CCCCC3)c(O)ccc12	nt	i	nt	i	nt	nt	nt	nt
CCN1CCN(Cc2ccc(NC(=O)c3cc(NC(=O)C(=O)c4c[nH]c5ccccc45)cc(OC)c3)cc2C(F)(F)F)CC1	i	i	i	i	i	i	nt	nt
Cc1ccc(S(=O)(=O)CCC(=O)OCC(=O)NC(C)c2ccc(F)cc2)cc1 (stereo not drawn)	i	i	nt	i	i	i	nt	nt
CSCCC(C(=O)Nc1c(C)cccc1C)N1CCN(C/C=C/c2ccccc2)CC1 (stereo not drawn)	nt	i	nt	i	nt	nt	nt	nt
O=c1c(O)cccc2cc(O)c(O)c(O)c12	i	i	i	i	33	i	i	i
Cc1ccc(Nc2nc3ccccc3c(=O)[nH]2)cc1C	i	i	i	i	i	i	nt	nt
N=C1/C(=C\c2coc3ccccc3c2=O)C(=O)N=C2SC(c3ccncc3)=NN12	i	i	i	i	39	i	63	i
